ChEMBL document CHEMBL1138555, “N-acylated and N,N'-diacylated imidazolidine-2-thione derivatives and N,N'-diacylated tetrahydropyrimidine-2(1H)-thione analogues: synthesis and antiproliferative activity” (Eur J Med Chem, 2009)

System: M14
Test: Growth inhibition of human M14 cells after 48 hrs by sulforhodamine B assay
Assay type: functional
Conditions: M14, 48 h
Summary of the method: (§1)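 NCI screen panel. Five 10-fold concentrations from 10^-4 to 10^-8 M. Exposure for the last 48 h of a 72 h incubation. Growth estimated by sulforhodamine B protein assay. GI50 is the concentration giving 50% growth inhibition. Where that level was not reached or was exceeded, the value is given as above or below the highest or lowest concentration tested.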
`COC(=O)/C(C#N)=C/N1CCN(C(=O)c2ccco2)C1=S` showed a GI50 of 6.4 µM.

System: HOP-92
Test: Growth inhibition of human HOP92 cells after 48 hrs by sulforhodamine B assay
Assay type: functional
Conditions: HOP-92, 48 h
Summary of the method: as §1
With `COC(=O)/C(C#N)=C/N1CCN(C(=O)c2ccco2)C1=S` the GI50 was 14 µM.

System: Malme-3M
Test: Growth inhibition of human MALME-3M cells after 48 hrs by sulforhodamine B assay
Assay type: functional
Conditions: not given
Summary of the method: as §1
Work on `COC(=O)/C(C#N)=C/N1CCN(C(=O)c2ccco2)C1=S` yielded a GI50 of 32.7 µM.

System: 786-0
Test: Growth inhibition of human 786-0 cells after 48 hrs by sulforhodamine B assay
Assay type: functional
Conditions: 786-0, 48 h
Summary of the method: as §1
`COC(=O)/C(C#N)=C/N1CCN(C(=O)c2ccco2)C1=S` gave a GI50 of 6.3 µM.

System: IGROV-1
Test: Growth inhibition of human IGROV1 cells after 48 hrs by sulforhodamine B assay
Assay type: functional
Conditions: IGROV-1, 48 h
Summary of the method: as §1
Compound `COC(=O)/C(C#N)=C/N1CCN(C(=O)c2ccco2)C1=S` has a GI50 of 6.2 µM.

System: SNB-75
Test: Growth inhibition of human SNB75 cells after 48 hrs by sulforhodamine B assay
Assay type: functional
Conditions: SNB-75, 48 h
Summary of the method: (§2)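 NCI in vitro panel screen. Compounds tested at five 10-fold dilutions, 10^-4 to 10^-8 M. Cells in 96-well plates were exposed for the last 48 h of a 72 h incubation. Viability/growth was read by sulforhodamine B protein assay. GI50 is the concentration giving 50% growth inhibition. Values beyond the tested range are reported as greater or less than the maximum or minimum concentration.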
With `COC(=O)/C(C#N)=C/N1CCN(C(=O)c2ccco2)C1=S` the GI50 was 15.5 µM.

System: SK-OV-3
Test: Growth inhibition of human SKOV3 cells after 48 hrs by sulforhodamine B assay
Assay type: functional
Conditions: SK-OV-3, 48 h
Summary of the method: as §1
Work on `COC(=O)/C(C#N)=C/N1CCN(C(=O)c2ccco2)C1=S` yielded a GI50 of 28.2 µM.

System: MDA-MB-231
Test: Growth inhibition of human MDA-MB-231 cells after 48 hrs by sulforhodamine B assay
Assay type: functional
Conditions: MDA-MB-231, 48 h
Summary of the method: as §1
Compound `COC(=O)/C(C#N)=C/N1CCN(C(=O)c2ccco2)C1=S` has a GI50 of 4.2 µM.

System: not listed separately
Test: Growth inhibition of human […] cells after 48 hrs by sulforhodamine B assay
Assay type: functional
Conditions: not given
Summary of the method: as §1
Work on `COC(=O)/C(C#N)=C/N1CCN(C(=O)c2ccco2)C1=S` yielded a GI50 of 3.3 µM.

System: SR
Test: Growth inhibition of human SR cells after 48 hrs by sulforhodamine B assay
Assay type: functional
Conditions: not given
Summary of the method: as §2
For `COC(=O)/C(C#N)=C/N1CCN(C(=O)c2ccco2)C1=S`, the GI50 was 2.1 µM.

System: SW-620
Test: Growth inhibition of human SW620 cells after 48 hrs by sulforhodamine B assay
Assay type: functional
Conditions: SW-620, 48 h
Summary of the method: as §2
For `COC(=O)/C(C#N)=C/N1CCN(C(=O)c2ccco2)C1=S`, the GI50 was 5.2 µM.

System: ACHN
Test: Growth inhibition of human ACHN cells after 48 hrs by sulforhodamine B assay
Assay type: functional
Conditions: not given
Summary of the method: as §1
In the case of `COC(=O)/C(C#N)=C/N1CCN(C(=O)c2ccco2)C1=S`, the GI50 is reported as 4.8 µM.

System: UACC-62
Test: Growth inhibition of human UACC62 cells after 48 hrs by sulforhodamine B assay
Assay type: functional
Conditions: UACC-62, 48 h
Summary of the method: as §2
Compound `COC(=O)/C(C#N)=C/N1CCN(C(=O)c2ccco2)C1=S` has a GI50 of 10.8 µM.

System: KM12
Test: Growth inhibition of human KM12 cells after 48 hrs by sulforhodamine B assay
Assay type: functional
Conditions: KM12, 48 h
Summary of the method: as §1
For `COC(=O)/C(C#N)=C/N1CCN(C(=O)c2ccco2)C1=S`, the GI50 was 3.3 µM.

System: UO-31
Test: Growth inhibition of human UO31 cells after 48 hrs by sulforhodamine B assay
Assay type: functional
Conditions: UO-31, 48 h
Summary of the method: as §2
Work on `COC(=O)/C(C#N)=C/N1CCN(C(=O)c2ccco2)C1=S` yielded a GI50 of 5.2 µM.

System: HL-60(TB)
Test: Growth inhibition of human HL-60(TB) cells after 48 hrs by sulforhodamine B assay
Assay type: functional
Conditions: HL-60, 48 h
Summary of the method: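 NCI 60-cell-line screen protocol: cells exposed to compound at five 10-fold dilutions from 10^-4 to 10^-8 M for the last 48 h of a 72 h incubation. Sulforhodamine B protein assay estimated viability/growth. GI50 (50% growth inhibition) derived; where not reached or exceeded, reported as greater or less than the highest or lowest concentration tested.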
For `COC(=O)/C(C#N)=C/N1CCN(C(=O)c2ccco2)C1=S`, the GI50 was 6.9 µM.

System: T47D
Test: Growth inhibition of human T47D cells after 48 hrs by sulforhodamine B assay
Assay type: functional
Conditions: not given
Summary of the method: as §2
With `COC(=O)/C(C#N)=C/N1CCN(C(=O)c2ccco2)C1=S` the GI50 was 4.6 µM.

System: OVCAR-8
Test: Growth inhibition of human OVCAR8 cells after 48 hrs by sulforhodamine B assay
Assay type: functional
Conditions: OVCAR-8, 48 h
Summary of the method: as §1
With `COC(=O)/C(C#N)=C/N1CCN(C(=O)c2ccco2)C1=S` the GI50 was 15.5 µM.

System: SK-MEL-28
Test: Growth inhibition of human SK-MEL-28 cells after 48 hrs by sulforhodamine B assay
Assay type: functional
Conditions: SK-MEL-28, 48 h
Summary of the method: as §1
Work on `COC(=O)/C(C#N)=C/N1CCN(C(=O)c2ccco2)C1=S` yielded a GI50 of 13 µM.

System: NCI-H23
Test: Growth inhibition of human NCI-H23 cells after 48 hrs by sulforhodamine B assay
Assay type: functional
Conditions: NCI-H23, 48 h
Summary of the method: as §1
For `COC(=O)/C(C#N)=C/N1CCN(C(=O)c2ccco2)C1=S`, the GI50 was 13.2 µM.

System: LOX IMVI
Test: Growth inhibition of human LOXIMVI cells after 48 hrs by sulforhodamine B assay
Assay type: functional
Conditions: not given
Summary of the method: as §1
In the case of `COC(=O)/C(C#N)=C/N1CCN(C(=O)c2ccco2)C1=S`, the GI50 is reported as 2.4 µM.

System: MDA-MB-435
Test: Growth inhibition of human MDA-MB-435 cells after 48 hrs by sulforhodamine B assay
Assay type: functional
Conditions: MDA-MB-435, 48 h
Summary of the method: as §1
In the case of `COC(=O)/C(C#N)=C/N1CCN(C(=O)c2ccco2)C1=S`, the GI50 is reported as 6.8 µM.

System: DU-145
Test: Growth inhibition of human DU145 cells after 48 hrs by sulforhodamine B assay
Assay type: functional
Conditions: DU-145, 48 h
Summary of the method: as §1
Work on `COC(=O)/C(C#N)=C/N1CCN(C(=O)c2ccco2)C1=S` yielded a GI50 of 3.5 µM.

System: UACC-257
Test: Growth inhibition of human UACC257 cells after 48 hrs by sulforhodamine B assay
Assay type: functional
Conditions: UACC-257, 48 h
Summary of the method: as §2
Compound `COC(=O)/C(C#N)=C/N1CCN(C(=O)c2ccco2)C1=S` has a GI50 of 5.9 µM.

System: HCT-15
Test: Growth inhibition of human HCT15 cells after 48 hrs by sulforhodamine B assay
Assay type: functional
Conditions: HCT-15, 48 h
Summary of the method: as §1
Work on `COC(=O)/C(C#N)=C/N1CCN(C(=O)c2ccco2)C1=S` yielded a GI50 of 3 µM.
